In brackets after ≈: the same amount, converted by molar mass.
Tests used:
[1] = target: T1, Farnesyltransferase, putative (Leishmania major, UniProt Q4Q5W4); assay: Inhibition of Leishmania major recombinant squalene synthase expressed in Escherichia coli by liquid scintillation counter
T1 sequence (Q4Q5W4 whole entry): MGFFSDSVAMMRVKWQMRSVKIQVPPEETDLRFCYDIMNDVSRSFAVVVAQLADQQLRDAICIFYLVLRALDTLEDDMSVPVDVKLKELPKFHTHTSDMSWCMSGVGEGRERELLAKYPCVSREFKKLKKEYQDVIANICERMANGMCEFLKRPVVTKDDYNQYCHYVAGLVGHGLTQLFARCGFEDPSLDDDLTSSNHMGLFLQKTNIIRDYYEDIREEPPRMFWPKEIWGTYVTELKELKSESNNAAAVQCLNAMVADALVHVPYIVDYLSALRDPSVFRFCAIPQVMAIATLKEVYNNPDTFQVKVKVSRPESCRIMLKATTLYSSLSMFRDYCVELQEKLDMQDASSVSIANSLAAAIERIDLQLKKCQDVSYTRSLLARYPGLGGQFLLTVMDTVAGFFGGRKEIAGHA
Outline: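 Soluble E. coli extract expressing L. major SQS truncated by 16 N-terminal and 40 C-terminal residues. Buffer: 50 mM phosphate pH 7.4, 20 mM MgCl2, 5 mM CHAPS, 1% Tween 80, 10 mM DTT, BSA, 0.25 mM NADPH, and a glucose-6-phosphate/G6PDH regenerating system. Substrate 0.5 μM radiolabelled farnesyl pyrophosphate. Squalene band counted by scintillation. IC50 from hyperbolic plot of five concentrations in duplicate, usually run twice.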

Leishmania amazonensis [2] = assay: Inhibition of sterol biosynthesis in Leishmania mexicana amazonensis promastigotes assessed as reduction in endogenous episterol level at 10 uM after 96 hrs by gas-liquid chromatography; format: functional; set-up: scale not given: the % may be the effect or the level left
Outline: (§1)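 L. mexicana promastigotes exposed to compound for 96 h. Total lipids extracted and neutral sterols separated from polar lipids by silicic acid column chromatography. Sterols analysed by TLC and by quantitative capillary gas-liquid chromatography with mass spectrometry. Composition expressed as mass % of free sterols, compared with untreated control.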

Leishmania amazonensis [3] = assay: Inhibition of sterol biosynthesis in Leishmania mexicana amazonensis promastigotes assessed as reduction in endogenous cholesta-5,7,24-trien-3beta-ol level at 10 uM after 96 hrs by gas-liquid chromatography; format: functional; set-up: scale not given: the % may be the effect or the level left; outline: as §1
Leishmania amazonensis [4] = assay: Inhibition of sterol biosynthesis in Leishmania mexicana amazonensis promastigotes assessed as reduction in exogenous cholesterol level at 10 uM after 96 hrs by gas-liquid chromatography; format: functional; set-up: scale not given: the % may be the effect or the level left; outline: as §1
Plasmodium falciparum = assay: Antiplasmodial activity after 48 hrs against chloroquine and pyrimethamine-resistant Plasmodium falciparum K1 in human erythrocytes by [3H]hypoxanthine uptake; format: functional, organism-based
Outline: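 P. falciparum K1 in human red cells in RPMI 1640 with 5% Albumax, exposed to serial drug dilutions. Incubated 48 h at 37°C under reduced oxygen, then 0.5 μCi [³H]hypoxanthine per well for 24 h more. Cells harvested onto glass-fibre filters and counted by scintillation. Result expressed as % of untreated control, with IC50 from sigmoidal curve. Duplicate, plus an independent repeat for actives.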

Leishmania amazonensis [5] = assay: Inhibition of sterol biosynthesis in Leishmania mexicana amazonensis promastigotes assessed as reduction in endogenous 5-dehydro episterol level at 10 uM after 96 hrs by gas-liquid chromatography; format: functional; set-up: scale not given: the % may be the effect or the level left; outline: as §1
Trypanosoma cruzi = assay: Antitrypanosomal activity against trypomastigotes of Trypanosoma cruzi Tulahuen C2C4 containing lacZ gene in rat L6 cells after 4 days by chlorophenol red-beta-D-galactopyranoside/Nonidet assay; format: functional, organism-based; settings: Tulahuen C2C4, L6, 96 h
Outline: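 L-6 rat myoblasts seeded at 2,000 cells/well in RPMI 1640 with 10% FBS and 2 mM L-glutamine. After 24 h, 5,000 T. cruzi Tulahuen C2C4 lacZ trypomastigotes added with serial drug dilution. Incubated at 37°C in 5% CO2 for 4 days. CPRG/Nonidet substrate added and colour read at 540 nm after 2–4 h. IC50 from sigmoidal curve. Duplicate determinations.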

Leishmania amazonensis [6] = assay: Inhibition of sterol biosynthesis in Leishmania mexicana amazonensis promastigotes assessed as reduction in endogenous cholesta-7,24-dien-3beta-ol level at 10 uM after 96 hrs by gas-liquid chromatography; format: functional; set-up: scale not given: the % may be the effect or the level left; outline: as §1
Leishmania donovani = assay: Antileishmanial activity against Leishmania donovani MHOM/ET/67/L82 axenic amastigotes after 72 hrs by resazurin assay; format: functional, organism-based; settings: MHOM/ET/67/L82, 72 h
Outline: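 L. donovani MHOM/ET/67/L82 amastigotes grown axenically at 37°C in synthetic minimal medium at pH 5.4 with 10% heat-inactivated FBS under 5% CO2. 1 × 10⁵ amastigotes per well with seven threefold dilutions, 30 to 0.041 μg/ml. After 72 h, resazurin added for 2–4 h more. Fluorescence read at ex 536/em 588 nm. IC50 taken from sigmoidal curve. Run in duplicate, with an independent repeat for actives.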

Leishmania amazonensis [7] = assay: Antileishmanial activity against Leishmania mexicana amazonensis promastigotes by trypan blue exclusion method; format: functional, organism-based
Outline: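 L. mexicana amazonensis promastigotes cultured in liver infusion-tryptose medium with lactalbumin and 10% FCS at 26°C, unagitated. Cultures started at 2 × 10⁶ cells/ml and drug added at 0.5–1 × 10⁷ cells/ml. Density counted by electronic particle counter and hemocytometer. Viability by trypan blue exclusion. Triplicate growth experiments.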

L6 = assay: Cytotoxicity against rat L6 cells after 72 hrs by resazurin assay; format: cell-based; settings: L6, 72 h
Outline: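 L-6 cells seeded at 4 × 10⁴ cells/ml in RPMI 1640 with 10% FBS and 2 mM L-glutamine. After 24 h, medium replaced with serial drug dilution and incubated for 72 h at 37°C in 5% CO2. Resazurin added for 2–4 h, fluorescence read at ex 536/em 588 nm. IC50 from sigmoidal curve. Duplicate, with an independent repeat for actives.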

[8] = system: Trypanosoma brucei rhodesiense; assay: Trypanocidal activity against Trypanosoma brucei rhodesiense STIB 900 bloodstream form after 72 hrs by resazurin assay; format: functional, organism-based; settings: STIB 900, 72 h
Outline: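 T. b. rhodesiense STIB 900 bloodstream forms in MEM with 2-mercaptoethanol and 15% heat-inactivated horse serum, with serial drug dilutions. Incubated 72 h at 37°C in 5% CO2. Resazurin added for 2–4 h more, fluorescence read at ex 536/em 588 nm. IC50 from sigmoidal curve. Duplicate, with an independent repeat for actives.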

Leishmania amazonensis [9] = assay: Inhibition of sterol biosynthesis in Leishmania mexicana amazonensis promastigotes assessed as reduction in endogenous episterol level at 1 uM after 96 hrs by gas-liquid chromatography; format: functional; set-up: scale not given: the % may be the effect or the level left; outline: as §1
Leishmania amazonensis [10] = assay: Inhibition of sterol biosynthesis in Leishmania mexicana amazonensis promastigotes assessed as reduction in exogenous cholesterol level at 3 uM after 96 hrs by gas-liquid chromatography; format: functional; set-up: scale not given: the % may be the effect or the level left; outline: as §1
Leishmania amazonensis [11] = assay: Inhibition of sterol biosynthesis in Leishmania mexicana amazonensis promastigotes assessed as reduction in exogenous cholesterol level at 1 uM after 96 hrs by gas-liquid chromatography; format: functional; set-up: scale not given: the % may be the effect or the level left; outline: as §1
Leishmania amazonensis [12] = assay: Inhibition of sterol biosynthesis in Leishmania mexicana amazonensis promastigotes assessed as reduction in endogenous 5-dehydro episterol level at 1 uM after 96 hrs by gas-liquid chromatography; format: functional; set-up: scale not given: the % may be the effect or the level left; outline: as §1
Leishmania amazonensis [13] = assay: Inhibition of sterol biosynthesis in Leishmania mexicana amazonensis promastigotes assessed as reduction in endogenous episterol level at 3 uM after 96 hrs by gas-liquid chromatography; format: functional; set-up: scale not given: the % may be the effect or the level left; outline: as §1
Leishmania amazonensis [14] = assay: Inhibition of sterol biosynthesis in Leishmania mexicana amazonensis promastigotes assessed as reduction in endogenous 5-dehydro episterol level at 3 uM after 96 hrs by gas-liquid chromatography; format: functional; set-up: scale not given: the % may be the effect or the level left; outline: as §1

SMILES	IC50 [1]	Activity (Leishmania amazonensis [2])	Activity (Leishmania amazonensis [3])	Activity (Leishmania amazonensis [4])	IC50 (Plasmodium falciparum)	Activity (Leishmania amazonensis [5])	IC50 (Trypanosoma cruzi)	Activity (Leishmania amazonensis [6])	IC50 (Leishmania donovani)	MIC (Leishmania amazonensis [7])	IC50 (L6)	IC50 [8]	Activity (Leishmania amazonensis [9])	Activity (Leishmania amazonensis [10])	Activity (Leishmania amazonensis [11])	Activity (Leishmania amazonensis [12])	Activity (Leishmania amazonensis [13])	Activity (Leishmania amazonensis [14])
OC[C@@H]1CC2CCN1C[C@@H]2C#Cc1cnc2ccccc2c1 (some centres undefined)	> 1 µM	13.7%	5.9%	27.5%	1.7 µM	40.6%	19.1 µM	12.3%	80 µM	> 10 µM	169 µM	7.1 µM	–	–	–	–	–	–
OC1(C#Cc2ccc(OCc3ccccc3)cc2)CN2CCC1CC2 (centres undefined)	–	–	–	–	1.9 µM	–	9.6 µM	–	3.2 µM	1 µM (≈ 0.333 µg/mL)	45 µM	1.9 µM	8.4%	>99%	74.6%	17%	–	–
CCOC(=O)c1ccc(C#C[C@H]2CN3CCC2C[C@H]3CO)cc1 (some centres undefined)	> 1 µM	4.1%	23.6%	18.7%	0.6 µM	50.3%	19.4 µM	3.3%	10.2 µM	> 10 µM	37.6 µM	1.7 µM	–	–	–	–	–	–
CC(C)OC(=O)c1ccc(C2=CN3CCC2CC3)cc1	> 1 µM	–	–	–	14 µM	–	23 µM	–	1.1 µM	3 µM (≈ 0.814 µg/mL)	152 µM	7.2 µM	12.8%	74.5%	44.4%	42.8%	25.5%	–
CCCCCCOc1ccc(C#CC2(O)CN3CCC2CC3)cc1 (centres undefined)	–	–	–	–	0.7 µM	–	5.6 µM	–	4.7 µM	1 µM (≈ 0.327 µg/mL)	15.9 µM	0.5 µM	14.6%	>99%	20.4%	65%	–	–
Cc1cc(C)cc(C#CC2(O)CN3CCC2CC3)c1 (centres undefined)	> 1 µM	11.9%	–	48.2%	4.3 µM	39.9%	18.9 µM	–	12.6 µM	10 µM (≈ 2.55 µg/mL)	175 µM	9.2 µM	–	19.6%	–	–	12%	68.4%
COc1ccc(COc2ccc(C#CC3(O)CN4CCC3CC4)cc2)cc1OC (centres undefined)	–	16.6%	–	44.6%	2 µM	38.8%	13.4 µM	–	4.6 µM	1 µM (≈ 0.393 µg/mL)	78.7 µM	3.4 µM	–	15.6%	–	–	14.6%	69.8%
C1=C(c2ccc3ccccc3c2)C2CCN1CC2	> 1 µM	14.2%	–	33.8%	11 µM	52%	34.1 µM	–	12.3 µM	3 µM (≈ 0.706 µg/mL)	101 µM	24.2 µM	–	35.9%	–	–	28.9%	35.2%

Source: ChEMBL document CHEMBL1137637, “Quinuclidine derivatives as potential antiparasitics” (Antimicrob Agents Chemother, 2007)
